Measured values reported in paper PMC4759708 (CPT: Pharmacometrics & Systems Pharmacology, 2015).
Values joined by “and” are separate entries in the source; they are usually repeats but may differ in a detail not shown here. Identical values can stand only once. Like-named read-outs stand apart in the source and are kept apart here.

Legend:
[1] = tested on: LPS-stimulated TNFα ex vivo; settings: patients treated, same bioassay; cited from earlier work
[2] = tested on: LPS-stimulated TNFα release; settings: read-out: IC50, TNFα release in the same (human whole blood) assay; cited from earlier work
p38α [3] = biological target: T1, p38α (Homo sapiens, UniProt Q16539); test: In-house p38α inhibition, radiometric; assay type: biochemical; settings: read-out: IC50 on p38α (radiometric); in-house studies
p38α [4] = biological target: T1, p38α; test: In-house p38α inhibition, ELISA; assay type: biochemical; settings: read-out: IC50 on p38α (ELISA); in-house studies
[5] = tested on: LPS-stimulated TNFα release; test: LPS-stimulated TNFα release in the human whole blood assay; assay type: cell-based
[6] = Safety and tolerability in healthy subjects; assay type: in vivo, human; settings: data not shown
[7] = COPD patients; intermittent short-term dosing 75 mg on days 1 and 6; cited from earlier work
serum levels of TNFα = test: Serum TNFα levels after in vivo intravenous LPS challenge; parameters: species or system human; settings: data not shown
Procedure, shortened: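 Healthy subjects received a single oral dose, then an intravenous LPS challenge, and serum TNFα was measured. They fasted 10 h before dosing and 4 h after. Apart from the dosing fluid, no fluid was allowed from 2 h before to 2 h after dosing.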

P-glycoprotein = P-glycoprotein (Homo sapiens, UniProt P08183); test: Caco-2 model of intestinal uptake/efflux; assay type: in vitro ADME; settings: unpublished data
[8] = Tissue distribution in pigmented and albino rats; assay type: in vivo; settings: pigmented vs albino, unpublished data
[9] = tested on: ex vivo LPS-induced TNFα secretion; assay type: in vivo, human
Procedure, shortened: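 Healthy adults received randomized, double-blind, placebo-controlled oral doses: ascending single doses of 0.1–75 mg, or once daily for 14 days. Blood was challenged with LPS ex vivo and TNFα measured. An indirect response model with negative feedback on outflow and a 24-h oscillatory baseline was fitted to drug and placebo data together. Individual Bayesian PK estimates served as input. IC50 was a fraction of predose baseline. Bootstrap used 500 iterations.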

[10] = Population pharmacokinetics of oral BCT197 in healthy volunteers; assay type: in vivo, human
Procedure, shortened: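 Healthy male and non-childbearing female volunteers aged 18–50 y (BMI 18–30 kg/m²) took ascending single doses or once-daily doses for 14 days. Oral solution was used for 0.1–3 mg and tablets for ≥5 mg. Plasma drug was fitted by nonlinear mixed-effects modelling (FOCE Lindström Bates), with lognormal between-subject variability and tablet mixed zero/first-order absorption. Bootstrap used 500 iterations.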

Thermodynamic solubility = assay type: physicochemical
[11] = population mean, final estimate

T1 sequence (Q16539 whole entry): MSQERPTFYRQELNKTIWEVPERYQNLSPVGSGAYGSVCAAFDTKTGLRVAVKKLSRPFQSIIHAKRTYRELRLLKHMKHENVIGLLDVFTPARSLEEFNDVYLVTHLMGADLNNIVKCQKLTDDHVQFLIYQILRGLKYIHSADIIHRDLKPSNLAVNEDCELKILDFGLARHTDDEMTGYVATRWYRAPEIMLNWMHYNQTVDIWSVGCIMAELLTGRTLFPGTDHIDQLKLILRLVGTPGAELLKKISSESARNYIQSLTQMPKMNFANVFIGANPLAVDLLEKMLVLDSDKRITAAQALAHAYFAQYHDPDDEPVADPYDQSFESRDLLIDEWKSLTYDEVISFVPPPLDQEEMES
Sequence of P-glycoprotein (P08183 whole entry): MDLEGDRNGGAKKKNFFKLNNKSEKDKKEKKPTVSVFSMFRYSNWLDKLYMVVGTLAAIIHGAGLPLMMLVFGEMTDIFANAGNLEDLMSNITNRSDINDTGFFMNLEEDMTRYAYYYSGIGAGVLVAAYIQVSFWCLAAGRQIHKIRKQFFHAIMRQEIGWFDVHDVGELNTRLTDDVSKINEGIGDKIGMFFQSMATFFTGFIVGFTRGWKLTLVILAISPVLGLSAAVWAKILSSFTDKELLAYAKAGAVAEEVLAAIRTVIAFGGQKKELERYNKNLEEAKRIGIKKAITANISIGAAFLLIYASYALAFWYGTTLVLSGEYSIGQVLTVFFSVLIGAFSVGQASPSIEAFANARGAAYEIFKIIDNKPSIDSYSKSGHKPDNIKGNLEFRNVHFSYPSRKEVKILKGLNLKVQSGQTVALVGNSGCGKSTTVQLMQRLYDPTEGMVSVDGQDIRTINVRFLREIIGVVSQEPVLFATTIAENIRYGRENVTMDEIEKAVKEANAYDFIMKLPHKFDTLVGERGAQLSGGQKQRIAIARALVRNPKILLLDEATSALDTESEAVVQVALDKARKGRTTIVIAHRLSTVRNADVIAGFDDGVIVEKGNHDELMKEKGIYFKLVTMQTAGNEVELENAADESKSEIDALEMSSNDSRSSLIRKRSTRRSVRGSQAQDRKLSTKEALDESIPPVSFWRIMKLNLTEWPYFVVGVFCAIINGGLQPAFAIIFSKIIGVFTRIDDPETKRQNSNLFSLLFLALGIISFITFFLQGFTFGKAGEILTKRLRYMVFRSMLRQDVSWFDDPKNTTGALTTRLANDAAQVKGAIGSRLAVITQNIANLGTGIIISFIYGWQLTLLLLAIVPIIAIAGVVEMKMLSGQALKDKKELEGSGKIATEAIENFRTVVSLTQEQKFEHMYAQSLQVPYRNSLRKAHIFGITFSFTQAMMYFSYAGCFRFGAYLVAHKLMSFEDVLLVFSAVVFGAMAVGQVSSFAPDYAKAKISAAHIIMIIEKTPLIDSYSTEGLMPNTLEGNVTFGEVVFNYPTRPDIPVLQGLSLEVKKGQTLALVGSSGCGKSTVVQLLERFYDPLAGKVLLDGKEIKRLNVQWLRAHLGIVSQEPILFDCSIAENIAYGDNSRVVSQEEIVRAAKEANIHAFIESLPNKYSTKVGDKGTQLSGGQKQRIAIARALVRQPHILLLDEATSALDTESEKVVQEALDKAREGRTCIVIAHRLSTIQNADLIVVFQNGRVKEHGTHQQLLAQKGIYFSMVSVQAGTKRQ

O=C(Nc1c(Cl)cncc1Cl)c1ccc(OC(F)F)c(OCC2CC2)c1 [rofluminast, roflumilast]
TNFα levels ex vivo [1]: significant suppression

CNC(=O)c1ccc(C)c(-n2c(C)cc(OCc3ccc(F)cc3F)c(Br)c2=O)c1 [PH‐797804]
IC50 [2]: 85 nM

Cc1c(F)cc(C(=O)NC2CC2)cc1-c1ccc(C(=O)NCC(C)(C)C)cn1 [losmapimod]
IC50 [2]: 25 nM

Cc1ccc(C(=O)NC2CC2)cc1-n1ncc(C(=O)c2cccc(C#N)c2)c1N [BCT197]
IC50 (p38α [3]): 37 nM | IC50 (p38α [4]): 12 nM | IC50 ([5]; read-out: IC50 (total drug), LPS-stimulated TNFα release, human whole blood assay, total drug): 51 nM | IC50 ([5]; read-out: free IC50, LPS-stimulated TNFα release, human whole blood assay, free drug): 24 nM | Tolerability, continuous dosing ([6]; continuous dosing of 10 mg): acneiform skin rashes | Tolerability, single high doses ([6]; single high doses up to 75 mg): well tolerated | lung function (FEV1) [7]: marked improvement | inhibition of serum levels of TNFα following in vivo intravenous LPS challenge (serum levels of TNFα; single oral administration of 20 mg): 96% | inhibition of serum levels of TNFα following in vivo intravenous LPS challenge (serum levels of TNFα; single oral administration of 75 mg): 97% | saturation of low-affinity efflux pump, most likely P-glycoprotein (P-glycoprotein): not saturated up to 0.1 mg/mL | tissue distribution / retention in melanin-containing tissues [8]: remained much longer detectable in the skin and eye of the pigmented but not albino animal | IC50, concentration at half maximum inhibition ([9]; bootstrap median and 90% CI): 44.3 [30.6;65.5] µg/L | Imax, maximum inhibition ([9]; bootstrap median and 90% CI): 0.668 [0.6121;0.752] | Kout, first order degradation rate of drug response ([9]; bootstrap median and 90% CI): 0.353 [0.170;0.592] 1/h | Ktol, first order production rate of negative feedback ([9]; bootstrap median and 90% CI): 0.00281 [0.00173;0.00529] 1/h | Maximum inhibition from baseline (Imax), plateau in the typical individual ([9]; ex vivo LPS-induced TNFα secretion): about 66% | t1/2,ktol (rate constant governing tolerance) ([9]; human, in vivo): 252 h | Imax, maximum inhibition [9, 11]: 0.663 | Kout, first order degradation rate of drug response [9, 11]: 0.348 h⁻¹ | Ktol, first order production rate of negative feedback [9, 11]: 0.00276 h⁻¹ | IC50, concentration at half maximum inhibition ([9]; population mean, final estimate, plasma concentration, modeled as fraction of predose baseline): 44 µg/L and 44.3 µg/L | t1/2,kout (hysteresis in drug effect) ([9]; single dose): 2 h | Bmax, total binding capacity (tissue binding) ([10]; bootstrap median and 90% CI): 507 [308;806] µg | K1b, first order transfer rate from central compartment into shunt compartment ([10]; bootstrap median and 90% CI): 0.0105 [0.00791;0.0132] 1/h | Kt=Kint1, first-order oral absorption rate constant of tablet ([10]; bootstrap median and 90% CI): 1.13 [0.934;1.42] 1/h | Rate, zero order oral absorption rate (tablet) ([10]; bootstrap median and 90% CI): 2310 [2170;2530] µg/h | V1/F, volume of central compartment ([10]; bootstrap median and 90% CI): 71.5 [58.1;98.7] L | fc, fraction of oral dose (tablet) absorbed in a zero-order fashion ([10]; bootstrap median and 90% CI): 0.342 [0.291;0.392] | CL/F, oral drug clearance ([10]; bootstrap median and 90% CI, 500 iterations): 1.77 [1.47;2.05] L/h | rise in drug levels in reaching steady-state ([10]; once-daily regimen, on average): 3 fold | time of double peak behavior postdose ([10]; plasma concentration profile): 18 to 24 h | Bmax, total binding capacity (tissue binding) [10, 11]: 500 µg | K1b, first order transfer rate from central compartment into shunt compartment [10, 11]: 0.0106 h⁻¹ | Kt=Kint1, first-order oral absorption rate constant of tablet [10, 11]: 1.12 h⁻¹ | V1/F, volume of central compartment [10, 11]: 71.9 L | V2/F, volume of peripheral compartment [10, 11]: 25.5 L | CL/F, oral drug clearance ([10]; population mean, final estimate, healthy volunteers, oral 0.1-75 mg): 1.76 L/h | fc, fraction of oral dose (tablet) absorbed in a zero-order fashion ([10]; population mean, final estimate, modeled in logit domain and back transformed): 0.344 | Ks, first-order oral absorption rate constant of solution ([10]; population mean, fixed): 5 (fixed) 1/h | Tlag, absorption lag time ([10]; population mean, fixed): 0.232 (fixed) h | Tpump, shunt compartment emptying lag time ([10]; population mean, fixed): 18 (fixed) h | fraction (fc) of dose absorbed by the first-order process ([10]; tablets, mixed-order absorption model, on average): 66% | pH-independent thermodynamic solubility (Thermodynamic solubility): ~0.2 mg/mL
